# High-throughput results (PubChem BioAssay)
# Rows were chosen to be rich in hits. Some 4% of all compounds tested hit in one or more screens of this group.
# NR3A LBD binder – modulates the human NR3A ligand-binding domain | Tm shift relative to glycine control, % at 25 µM | 340,000 tested, 2.5% active | NR3A LBD differential scanning fluorimetry, Tm shift; 0% = protein alone, 100% = glycine-bound protein;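 active = melting temperature shift of at least 10% of the positive control shift, at one fixed dose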
# hiPSC survival – hiPSC single-cell survival enhancement; ATPlite luminescence; 100% = ROCK inhibitor wells, 0% = DMSO; survival enhancement, % at 20 µM; 360,000 tested, 0.044% active; AID 602274; in the data active = survival enhancement above about 18%;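 also: cells exposed to compounds for 16 hours before the ATP read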
# FAS-TE inh – blocks the thioesterase domain of human fatty acid synthase | P49327 | recombinant FAS-TE, OMFH fluorogenic substrate, fluorescence endpoint | inhibition, % at 15 µM | 360,000 tested, 0.67% active;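 active = compounds whose normalised, plate-corrected inhibition of enzyme fluorescence in the single-dose primary screen is 50% or more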;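 also: 0% = DMSO with enzyme and 100% = substrate without enzyme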
# SENP1 inh – inhibitors of human SENP1 SUMO protease catalytic domain | inhibition, % at 10 µM | 360,000 tested, 0.21% active | AID 624204 | recombinant SENP1 catalytic domain, CyPet-SUMO1-YPet FRET cleavage | Q9P0U3;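 active = inhibition at least 30% at 10 µM, raw YFP signal under a set limit, fluorescence ratio 0.5 to 1.5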;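 also: 0% = enzyme with DMSO and 100% = no enzyme wells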
# Target sequence (Q9P0U3 419-644 limits assumed): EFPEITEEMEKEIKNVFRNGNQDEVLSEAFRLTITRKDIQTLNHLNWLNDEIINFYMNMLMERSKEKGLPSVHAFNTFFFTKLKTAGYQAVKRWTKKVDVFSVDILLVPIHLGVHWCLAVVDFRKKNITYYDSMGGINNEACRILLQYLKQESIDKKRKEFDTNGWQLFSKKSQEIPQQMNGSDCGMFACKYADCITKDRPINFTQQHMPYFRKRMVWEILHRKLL
#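 Material: hSENP1 catalytic domain, recombinant; medium: Tris pH 8 with BME, BSA, NP40 and catalase; compound: single concentration of 10 µM compound, 0.5% DMSO final; technique: FRET read of cyan and yellow fluorescence; timing: 50 min enzyme reaction, room temperature, light-protected; reagent: SFCypet-SUMO1-SFYpet substrate at 25 nM; control set: no-enzyme low, enzyme-DMSO high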
# H9c2 protect – protects H9c2 cardiomyocytes from peroxide injury; H2O2 injury protection, ATPLite, 2 h; protection from H2O2 cell death, % at 20 µM; 360,000 tested, 0.63% active; AID 588492;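 active = compounds giving at least 50% protection of heart cells from peroxide-induced death in the single-dose screen, raw or plate-pattern-corrected value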;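 also: 0% = DMSO wells with peroxide and 100% = DMSO wells without peroxide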
# Arrestin-AP2 inh – blocks beta-arrestin peptide binding to AP2 adaptin; FITC-arrestin peptide / GST-AP2 beads, flow cytometry; AP2 beta2 appendage carries R879A mutation; 340,000 tested, 0.31% active; AID 504490; inhibition, % at 10 µM;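 active = inhibition above a set limit, near 3 SD of compounds lacking own fluorescence, cut at about 54% in these data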;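 also: plate controls were DMSO wells for no effect and 5 µM unlabelled arrestin peptide for full effect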
#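 test system = AP2 appendage R879A on GSH beads | buffer or medium = PBS plus Tween 20 (0.05%) and BSA (0.1%) | incubation = 12 min plus 1 h, RT | detection = bead flow cytometry, FITC channel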
# FAS-TE conf – FAS thioesterase (human) inhibition, confirmation; shares compounds with FAS-TE inh; recombinant FAS-TE, OMFH fluorogenic substrate, fluorescence; inhibition, % at 15 µM; 2,300 tested, 45% active; AID 624325;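 active = compounds inhibiting the enzyme by at least 50% at 15 µM in any one of the replicates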;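 also: 0% = enzyme with DMSO only and 100% = wells lacking enzyme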
# * hit, by the source's call; . = not tested or not shown.
SMILES,NR3A LBD binder,hiPSC survival,FAS-TE inh,SENP1 inh,H9c2 protect,Arrestin-AP2 inh,FAS-TE conf
Cc1ccccc1C1=C/C(=C(\SS/C(C(=O)c2ccc(OCC(=O)O)c(Cl)c2Cl)=C2\C=C(c3ccccc3C)SS2)C(=O)c2ccc(OCC(=O)O)c(Cl)c2Cl)SS1,5,2,83*,6,0,1,88*
O=[N+]([O-])c1ccc(S(=O)(=O)NN=Cc2ccc3c(c2)OCO3)cc1,3,-3,64*,3,0,28,72*
OC(c1cccc(Cl)c1)c1nc(-c2ccc(Cl)cc2)cs1 (centres undefined),.,1,24,0,-17,.,.
CC[C@@]12C(=O)N(c3cccc(Br)c3)C(=O)N1[C@H](c1ccc(F)cc1)[C@@H]1C(=O)N(C3CCCCC3)C(=O)[C@@H]12,-3,2,52*,2,-3,-4,24
CCOc1ccc(NC(=O)CN(c2ccc([N+](=O)[O-])cc2)S(=O)(=O)c2ccccc2)cc1,4,-4,55*,1,0,2,37*
O=C(O)CN1C(=O)/C(=C\c2ccccc2OCc2ccc(Cl)cc2Cl)SC1=S,9,-1,39,1,4,1,.
O=C(O)CSc1cc(C(=O)c2ccccc2O)cn2c(=O)c3c(-c4ccccc4)csc3nc12,-1,-1,70*,-34,6,1,79*
COc1cc2c(cc1NC(=O)COCC(=O)O)oc1ccccc12,0,0,-2,1,5,27,.
O=C(NCCc1cccc(Cl)c1)c1ccc(Cl)c([N+](=O)[O-])c1,-7,1,72*,2,-2,-6,50*
Cc1cc(C)c(-c2csc(NC(=O)c3cc([N+](=O)[O-])ccc3N3CCOCC3)n2)c(C)c1,1,-2,65*,4,-1,4,33
Oc1ccc(-c2csc(Nc3ccc4c(c3)OCO4)n2)c(O)c1,7,0,18,-3,-12,5,.
Cc1cc(C)cc(NC(=S)N=Nc2c(O)n(C)c3ccc(S(=O)(=O)N4CCOCC4)cc23)c1,-6,-1,61*,3,16,38,6
CC(=O)c1ccc(NC(=S)NC(NC(=O)c2ccco2)C(Cl)(Cl)Cl)cc1 (centres undefined),-7,0,4,2,-19,22,.
Cc1ccc(F)c(S(=O)(=O)NC(=O)C2(C)CCN2C(=O)Cc2ccsc2)c1 (centres undefined),.,0,-6,4,6,.,.
Cc1ccc(NC(=S)N(Cc2cccs2)Cc2cc3cc(C)ccc3[nH]c2=O)cc1,1,1,72*,2,3,-2,29
CC1CCN(S(=O)(=O)c2ccc(NC(=O)[C@@H]3CCCC[C@@H]3C(=O)O)cc2)CC1,0,0,0,0,-2,-6,.
CCOc1ccc(-c2csc(/C(C#N)=C\c3ccc(O)c([N+](=O)[O-])c3)n2)cc1,8,-3,72*,16,-8,10,61*
C[C@H](CO)N1C[C@H](C)[C@@H](CN(C)Cc2ccc(C(=O)O)cc2)Oc2ccc(NS(=O)(=O)c3cn(C)cn3)cc2C1=O,-3,1,-4,4,8,-1,.
COc1ccc(C2=NN(CN3C(=O)C(=O)c4ccccc43)C(c3cccc([N+](=O)[O-])c3)C2)cc1 (centres undefined),1,-1,60*,1,0,-8,60*
COc1cc(C(=O)Nc2cccc(C)n2)ccc1OCC(=O)N1CCOCC1,0,0,-8,0,12,12,.
N#CC1(NC(=O)COC(=O)c2cc([N+](=O)[O-])ccc2N2CCCC2)CCCCC1,-2,0,66*,-4,1,6,75*
Cc1onc(-c2c(F)cccc2Cl)c1C(=O)Oc1ccccc1,.,-1,28,-1,-8,.,.
Nc1ncnc2c1ncn2[C@@H]1O[C@H](CNC(=O)[C@H]2CCC(=O)N2)[C@@H](O)[C@H]1O,1,5,-11,-1,-5,10,.
